According to ChEMBL document CHEMBL1141874, “Synthesis and biological evaluation of novel bisheterocycle-containing compounds as potential anti-influenza virus agents” (Bioorg Med Chem Lett, 2005):
≈ marks a conversion by molar mass, not a printed value. Calls of active or inactive are those of the source. The rule behind the calls is not given here.

Tests used:
Influenza B virus = assay: Inhibitory activity against influenza B virus; type: functional, organism-based
Influenza A virus [1] = assay: Cytotoxicity in MDCK cells infected with influenza A H3N2 virus; type: functional
Procedure, shortened: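 Confluent MDCK monolayers were infected with influenza A H3N2 (A3 China/15/90) for 2 h at 37 °C, then the inoculum was removed and a range of compound concentrations added. Cultures were read when the virus control reached 4+ CPE. The value is the concentration causing microscopically detectable toxicity in the virus-infected cultures.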

Influenza A virus [2] = assay: Antiviral activity against influenza A H3N2 virus in MDCK cells; type: functional, organism-based
Procedure, shortened: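 Confluent MDCK monolayers were infected with influenza A H3N2 (A3 China/15/90) for 2 h at 37 °C. The inoculum was removed and the cells were treated with a range of compound concentrations. CPE was scored once the virus control reached 4+. The concentration giving 50% reduction of virus-induced CPE was found by Reed–Muench interpolation.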

[3] = Influenza A virus, H3N2, MDCK, read-out: IC50

Row | SMILES | Activity (Influenza B virus) | CC50 (Influenza A virus [1]) | IC50 (Influenza A virus [2]; [3]) | IC50 (Influenza A virus [2]; mdck)
1 | COC(=O)c1nc(-c2csc([C@@H](NC(=O)c3ccccc3OC)C(C)C)n2)oc1C | inactive | 333 µg/mL (≈ 776 µM) | 47.7 µg/mL (≈ 111 µM) | –
2 | CCC(=O)N[C@H](c1nc(-c2nc(C(=O)N[C@@H](C)c3nc(C(=O)OC)co3)c(C)o2)cs1)C(C)C | inactive | 577 µg/mL (≈ 1180 µM) | – | –
3 | Cc1oc(-c2csc([C@@H](NC(=O)CC3=CCCC3)C(C)C)n2)nc1C(=O)O | inactive | 481 µg/mL (≈ 1230 µM) | 29 µg/mL (≈ 74.5 µM) | –
4 | COC(=O)c1nc(-c2csc([C@@H](NC(=O)CC=C(C)C)C(C)C)n2)oc1C | inactive | > 1000 µg/mL | 192 µg/mL (≈ 492 µM) | –
5 | Cc1oc2nc1C(=O)N[C@@H](C)c1nc(co1)C(=O)N[C@@H](CC(C)C)C(=O)N1CCC[C@H]1C(=O)N[C@@H](C(C)C)c1nc-2cs1 [LEUCAMIDE A] | – | inactive | – | Not Active
6 | COC(=O)c1coc([C@H](C)NC(=O)c2nc(-c3csc([C@@H](NC(=O)C4CCCCC4)C(C)C)n3)oc2C)n1 | inactive | 144 µg/mL (≈ 266 µM) | – | –
7 | COC(=O)c1nc(-c2csc([C@@H](NC(=O)C(C)(C)C)C(C)C)n2)oc1C | inactive | 577 µg/mL (≈ 1520 µM) | – | –
8 | C=CCCC(=O)N[C@H](c1nc(-c2nc(C(=O)OC)c(C)o2)cs1)C(C)C | inactive | 577 µg/mL (≈ 1530 µM) | – | –
9 | COC(=O)c1nc(-c2csc([C@@H](N)C(C)C)n2)oc1C | inactive | 577 µg/mL (≈ 1950 µM) | 259 µg/mL (≈ 876 µM) | –
10 | COC(=O)c1nc(-c2csc([C@@H](NC(=O)c3cccc(F)c3)C(C)C)n2)oc1C | inactive | > 1000 µg/mL | > 86.2 µg/mL | –
11 | COC(=O)c1coc([C@H](C)NC(=O)c2nc(-c3csc([C@@H](NC(=O)CC4=CCCCC4)C(C)C)n3)oc2C)n1 | inactive | 577 µg/mL (≈ 1040 µM) | 44.5 µg/mL (≈ 80 µM) | –
12 | COC(=O)c1nc(-c2csc([C@@H](NC(=O)CCC=C(C)C)C(C)C)n2)oc1C | inactive | 577 µg/mL (≈ 1420 µM) | 37 µg/mL (≈ 91.3 µM) | –
13 | NC(=O)c1ncn([C@@H]2O[C@H](CO)[C@@H](O)[C@H]2O)n1 [RIBAVIRIN] | – | – | 3.73 µg/mL (≈ 15.3 µM) | –
14 | COC(=O)c1nc(-c2csc([C@@H](NC(=O)C3CCC3)C(C)C)n2)oc1C | inactive | 500 µg/mL (≈ 1320 µM) | – | –
15 | COc1ccccc1C(=O)N[C@H](c1nc(-c2nc(C(=O)O)c(C)o2)cs1)C(C)C | inactive | 333 µg/mL (≈ 802 µM) | 29 µg/mL (≈ 69.8 µM) | –
16 | COC(=O)c1coc([C@H](C)NC(=O)c2nc(-c3csc([C@@H](NC(=O)CC=C(C)C)C(C)C)n3)oc2C)n1 | inactive | 577 µg/mL (≈ 1090 µM) | – | –
17 | COC(=O)c1nc(-c2csc([C@@H](NC(=O)C3CCCCC3)C(C)C)n2)oc1C | inactive | 144 µg/mL (≈ 356 µM) | 43.6 µg/mL (≈ 107 µM) | –
18 | COC(=O)c1coc([C@H](C)NC(=O)c2nc(-c3csc([C@@H](NC(=O)c4cccc(F)c4)C(C)C)n3)oc2C)n1 | inactive | 577 µg/mL (≈ 1040 µM) | 77 µg/mL (≈ 139 µM) | –
19 | CCC(=O)N[C@H](c1nc(-c2nc(C(=O)OC)c(C)o2)cs1)C(C)C | inactive | 577 µg/mL (≈ 1640 µM) | – | –
20 | COC(=O)c1nc(-c2csc([C@@H](NC(=O)CC3=CCCCC3)C(C)C)n2)oc1C | inactive | 231 µg/mL (≈ 554 µM) | – | –
21 | C/C=C(\C)C(=O)N[C@H](c1nc(-c2nc(C(=O)OC)c(C)o2)cs1)C(C)C | inactive | 231 µg/mL (≈ 612 µM) | 37 µg/mL (≈ 98.1 µM) | –
22 | COC(=O)c1nc(-c2csc([C@@H](NC(=O)CC3=CCCC3)C(C)C)n2)oc1C | inactive | 333 µg/mL (≈ 826 µM) | – | –
